Assay results reported in ChEMBL document CHEMBL4049430, “Indazole-6-phenylcyclopropylcarboxylic Acids as Selective GPR120 Agonists with in Vivo Efficacy” (J Med Chem, 2017).
The source made the active and inactive calls. No cut-off for these calls is given here.

Assays:
[1] = target: Free fatty acid receptor 1 (Mus musculus, UniProt Q76JU9); assay: Agonist activity at mouse GPR40 expressed in HEK293 cells assessed as increase in intracellular calcium level after 5 mins by FLUO-4-AM dye-based FLIPR assay; format: functional, cell-based
Summary of the method: (§1)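 HEK293s cells stably expressing mouse GPR40 were seeded 24 h before assay and loaded for 1 h with calcium 3/Fluo-4 AM in HBSS, 20 mM HEPES, 0.01% BSA, 2.5 mM probenecid, pH 7.4. FLIPR Tetra took 10 baseline reads, then read for 5 min after addition. Runs were in duplicate, 9 points, 100 μM to 7 nM final, as % of maximal eladic acid control.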

[2] = Drug uptake in mouse brain at 50 mg/kg, po after 2 hrs; format: ADME, organism-based; details: read-out: Drug uptake
[3] = Clearance in mouse at 2.5 mg/kg, iv after 24 hrs; format: ADME, organism-based; details: in vivo
[4] = target: T1, Free fatty acid receptor 4 (Mus musculus, UniProt Q7TMA4); assay: Agonist activity at mouse GPR120 expressed in CHO-FlpIn cells after 15 mins by DMR assay; format: cell-based
T1 sequence (Q7TMA4 whole entry): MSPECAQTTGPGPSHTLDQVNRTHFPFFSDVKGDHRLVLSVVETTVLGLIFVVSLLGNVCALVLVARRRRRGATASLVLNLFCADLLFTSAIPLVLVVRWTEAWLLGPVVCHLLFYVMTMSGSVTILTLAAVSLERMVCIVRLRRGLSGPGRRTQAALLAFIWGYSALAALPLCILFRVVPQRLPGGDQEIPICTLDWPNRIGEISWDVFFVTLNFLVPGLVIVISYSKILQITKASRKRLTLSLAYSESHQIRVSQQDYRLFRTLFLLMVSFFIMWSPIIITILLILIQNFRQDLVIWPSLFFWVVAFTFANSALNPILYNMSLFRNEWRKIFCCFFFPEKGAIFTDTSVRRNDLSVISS
Summary of the method: (§2)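 Cryopreserved CHO FlpIn cells stably expressing human or mouse GPR120 were seeded 48 h before assay, serum-starved for 24 h, then held 2 h in HBSS/20 mM HEPES/0.01% BSA (pH 7.4) with 0.5% DMSO. DMR was read over a 10 min baseline and for 15 min after addition. Runs were in duplicate, 10 points, 16 μM to 0.8 nM final, as % of maximal control agonist.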

Mus musculus [5] = assay: Toxicity in mouse at 150 mg/kg, po after 2 hrs; format: organism-based; details: in vivo
[6] = Octanol-buffer partition coefficient, log D of the compound at pH 7.4 after 30 mins by LC-UV based shake-flask method
[7] = Volume of distribution at steady state in mouse at 2.5 mg/kg, iv after 24 hrs; format: ADME, organism-based; details: in vivo, read-out: Vdss
[8] = Protein binding in mouse plasma assessed as unbound fraction after 24 hrs by equilibrium dialysis; format: ADME, cell-free
[9] = Apparent permeability across apical to basolateral side in human Caco2 cells; details: Caco-2
[10] = Ratio of unbound drug level in mouse brain to blood at 5 mg/kg administered through oral gavage after 2 hrs; details: brain/blood
Mus musculus [11] = assay: Toxicity in mouse at 50 mg/kg, po; format: organism-based; details: in vivo
[12] = Cmax in mouse at 5 mg/kg administered through oral gavage after 24 hrs; format: ADME, organism-based; design: dose 5 mg/kg, route oral; details: in vivo
[13] = target: Free fatty acid receptor 1 (Mus musculus) (UniProt Q76JU9); assay: Agonist activity at mouse GPR40 expressed in HEK293 cells assessed as increase in intracellular calcium level after 5 mins by FLUO-4-AM dye-based FLIPR assay relative to control; format: functional, cell-based; summary of the method: as §1
Mus musculus [14] = assay: (§3) Oral bioavailability in mouse at 5 mg/kg after 24 hrs; format: ADME, organism-based; details: in vivo, 24 h
[15] = target: T2, Free fatty acid receptor 4 (Homo sapiens) (UniProt Q5NUL3); assay: Agonist activity at human GPR120 expressed in CHO-FlpIn cells after 15 mins by DMR assay relative to control; format: cell-based; summary of the method: as §2
T2 sequence (whole entry): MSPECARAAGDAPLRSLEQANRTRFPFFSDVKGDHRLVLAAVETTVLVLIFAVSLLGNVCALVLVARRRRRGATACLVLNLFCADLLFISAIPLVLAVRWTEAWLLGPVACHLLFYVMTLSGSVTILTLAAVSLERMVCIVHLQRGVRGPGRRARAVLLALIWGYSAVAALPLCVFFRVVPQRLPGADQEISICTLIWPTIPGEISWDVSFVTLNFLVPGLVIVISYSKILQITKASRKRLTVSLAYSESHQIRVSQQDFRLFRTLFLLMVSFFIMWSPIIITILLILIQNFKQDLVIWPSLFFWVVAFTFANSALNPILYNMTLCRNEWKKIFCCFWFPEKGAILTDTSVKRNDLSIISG

[16] = Ratio of drug level in mouse brain to blood at 5 mg/kg administered through oral gavage after 2 hrs; format: ADME, organism-based
[17] = target: T3, Free fatty acid receptor 4 (Mus musculus) (UniProt Q7TMA4); assay: Agonist activity at mouse GPR120 expressed in CHO-FlpIn cells after 15 mins by DMR assay relative to control; format: cell-based; summary of the method: as §2
T3 sequence (whole entry): T1 sequence (Q7TMA4 whole entry)

MDR1 = assay: Efflux ratio of permeability in MDCK2-MDR1 cells at 10 uM; details: dog, MDCK-MDR1
[18] = Cmax in mouse blood at 50 mg/kg, po; format: ADME, organism-based; design: dose 50 mg/kg, route oral
[19] = target: T4, Free fatty acid receptor 4 (Homo sapiens, UniProt Q5NUL3); assay: Agonist activity at human GPR120 expressed in CHO-FlpIn cells after 15 mins by DMR assay; format: cell-based; summary of the method: as §2
T4 sequence (Q5NUL3 whole entry): T2 sequence (whole entry)

Mus musculus [20] = assay: Antidiabetic activity in C57BL/6J mouse assessed as reduction in glucose excursion at 100 mg/kg administered through oral gavage 30 mins prior to glucose challenge measured after 90 mins by OGTT relative to control; format: functional; design: scale not given: the % may be the effect or the level left
Summary of the method: (§4)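 OGTT used in-house C57BL/6J mice aged 10–11 weeks. GPR120 knockout and wild-type controls were bred in house, back-crossed onto C57BL/6J, and used at 9–10 weeks. Compound was given as a suspension: a concentrated stock was made at rt the day before and diluted on study day to the dosing concentrations.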

[21] = Ratio of unbound drug level in wild-type mouse brain to blood at 100 mg/kg administered through oral gavage 30 mins prior to glucose challenge measured after 90 mins; details: brain/blood
[22] = Ratio of unbound drug level in GPR120 knockout mouse brain to blood at 100 mg/kg administered through oral gavage 30 mins prior to glucose challenge measured after 90 mins; details: in vivo, 1.5 h
Adenosine receptor A2a = Adenosine receptor A2a (Homo sapiens, UniProt P29274); assay: Inhibition of Adenosine A2A receptor (unknown origin)
[23] = as §3; format: ADME, organism-based; details: in vivo
Mus musculus [24] = assay: Antidiabetic activity in GPR120 knockout mouse assessed as reduction in glucose excursion at 100 mg/kg administered through oral gavage 30 mins prior to glucose challenge measured after 90 mins by OGTT; format: functional, organism-based; summary of the method: as §4
Mus musculus [25] = assay: Antidiabetic activity in wild-type mouse assessed as reduction in glucose excursion at 100 mg/kg administered through oral gavage 30 mins prior to glucose challenge measured after 90 mins by OGTT relative to control; format: functional; design: scale not given: the % may be the effect or the level left; summary of the method: as §4
[26] = Volume of distribution at steady state in mouse at 1 mg/kg, iv after 24 hrs; format: ADME, organism-based; details: in vivo, read-out: Vdss
[27] = Clearance in mouse at 1 mg/kg, iv after 24 hrs; format: ADME, organism-based; details: in vivo
[28] = Drug uptake in mouse blood at 300 mg/kg, po after 1 hr; format: ADME, organism-based; details: read-out: Drug uptake
[29] = Drug uptake in mouse brain at 300 mg/kg, po after 1 hr; format: ADME, organism-based; details: read-out: Drug uptake
[30] = Drug uptake in mouse blood at 150 mg/kg, po after 2 hrs; format: ADME, organism-based; details: read-out: Drug uptake
Mus musculus [31] = assay: Toxicity in mouse at 300 mg/kg, po after 1 hr; format: organism-based; details: in vivo
[32] = target: 3',5'-cyclic-AMP phosphodiesterase 4D (Homo sapiens, UniProt Q08499); assay: Inhibition of phosphodiesterase 4D (unknown origin)
Chain of 3',5'-cyclic-AMP phosphodiesterase 4D (Q08499 whole entry): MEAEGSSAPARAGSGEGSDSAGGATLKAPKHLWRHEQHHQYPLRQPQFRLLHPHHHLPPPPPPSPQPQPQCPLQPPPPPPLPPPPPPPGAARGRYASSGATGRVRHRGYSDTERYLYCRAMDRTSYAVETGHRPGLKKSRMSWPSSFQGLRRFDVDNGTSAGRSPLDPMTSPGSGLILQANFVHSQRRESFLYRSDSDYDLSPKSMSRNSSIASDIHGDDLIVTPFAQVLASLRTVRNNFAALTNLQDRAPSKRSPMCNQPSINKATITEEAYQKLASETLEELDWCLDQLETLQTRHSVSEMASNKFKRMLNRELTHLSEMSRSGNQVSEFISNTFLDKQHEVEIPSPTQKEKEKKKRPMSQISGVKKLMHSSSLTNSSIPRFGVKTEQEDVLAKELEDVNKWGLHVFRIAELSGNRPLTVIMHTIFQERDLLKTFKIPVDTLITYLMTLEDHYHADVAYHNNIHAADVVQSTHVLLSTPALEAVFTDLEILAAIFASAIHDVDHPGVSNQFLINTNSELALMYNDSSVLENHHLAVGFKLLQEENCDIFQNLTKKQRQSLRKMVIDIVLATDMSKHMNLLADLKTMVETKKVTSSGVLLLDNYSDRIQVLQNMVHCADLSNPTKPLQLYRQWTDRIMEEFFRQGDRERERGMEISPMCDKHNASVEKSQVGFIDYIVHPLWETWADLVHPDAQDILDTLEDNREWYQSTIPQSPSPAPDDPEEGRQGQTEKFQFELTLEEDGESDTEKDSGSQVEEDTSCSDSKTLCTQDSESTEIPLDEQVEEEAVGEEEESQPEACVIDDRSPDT

Chain of Free fatty acid receptor 1 (Q76JU9 whole entry): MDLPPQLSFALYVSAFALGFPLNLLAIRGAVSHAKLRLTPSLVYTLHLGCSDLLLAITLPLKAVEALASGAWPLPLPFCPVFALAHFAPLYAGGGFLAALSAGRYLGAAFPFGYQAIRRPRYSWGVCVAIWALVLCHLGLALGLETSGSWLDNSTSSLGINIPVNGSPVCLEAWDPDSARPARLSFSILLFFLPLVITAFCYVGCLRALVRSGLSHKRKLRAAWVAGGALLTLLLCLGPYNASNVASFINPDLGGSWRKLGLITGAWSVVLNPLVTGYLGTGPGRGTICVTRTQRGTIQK
Chain of Free fatty acid receptor 1 (Mus musculus) (Q76JU9 whole entry): as above
Chain of Adenosine receptor A2a (P29274 whole entry): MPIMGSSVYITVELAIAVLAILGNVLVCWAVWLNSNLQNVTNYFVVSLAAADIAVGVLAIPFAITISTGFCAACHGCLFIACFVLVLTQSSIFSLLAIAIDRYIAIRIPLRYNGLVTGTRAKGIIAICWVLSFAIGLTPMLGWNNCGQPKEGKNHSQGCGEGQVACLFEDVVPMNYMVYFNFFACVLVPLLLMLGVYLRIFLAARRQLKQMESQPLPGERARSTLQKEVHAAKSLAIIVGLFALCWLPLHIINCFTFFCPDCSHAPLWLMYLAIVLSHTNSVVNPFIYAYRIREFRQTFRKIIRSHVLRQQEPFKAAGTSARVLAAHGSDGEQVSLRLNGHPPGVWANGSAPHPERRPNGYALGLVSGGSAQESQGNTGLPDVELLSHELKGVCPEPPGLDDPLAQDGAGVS

Row | Compound | EC50 [1] [nM] | clearance [3] [mL/min/kg] | EC50 [4] [nM] | Activity (Mus musculus [5]) | logD at 0.5 h [6] | Vd [7] [L/kg] | fraction unbound at 24 h [8] | Papp A→B [9] [×10⁻⁶ cm/s] | Kp uu at 2 h [10] | Cmax [12] [µM] | Efficacy [13] [%] | Efficacy [15] [%] | Kp at 2 h [16] | Efficacy [17] [%] | efflux ratio at 10 µM (MDR1) | EC50 [19] [nM] | bioavailability [23] [%] | further results
1 | COc1nn(-c2ccccn2)c2cc(-c3ccc([C@H]4C[C@@H]4C(=O)O)cc3)cc(F)c12 | > 100000 | 5.2 | 620 | Toxic | 3.8 | 1 | 0.0053 | 29 | 0.45 | 8.2 | 19 | 93 | 2 | 103 | 0.59 | 510 | – | concentration at 2 h [2]: 147 µM; Activity (Mus musculus [11]): Non-Toxic; F (Mus musculus [14]): 159%; Cmax [18]: 97 µM
2 | Cc1ccc(-n2nc(C)c3cnc(-c4ccc([C@H]5C[C@@H]5C(=O)O)cc4F)cc32)nc1 | > 100000 | – | 1000 | – | 2.6 | – | 0.021 | 76 | 0.14 | 3.3 | 2 | 66 | 0.37 | 79 | 2.8 | 740 | 131 | Activity (Mus musculus [20]): 45%; Kp uu at 1.5 h [21]: 0.12; Ratio [22]: 0.12; Ki (Adenosine receptor A2a): 1700 nM; Activity (Mus musculus [24]): inactive; Activity (Mus musculus [25]): 47%; Vd [26]: 2.4 L/kg; clearance [27]: 13 mL/min/kg
3 | COc1nn(-c2ccccn2)c2cc(-c3ccc([C@H]4C[C@@H]4C(=O)O)cc3)ccc12 | > 100000 | 9.3 | 410 | Non-Toxic | 3.8 | 1.5 | 0.0048 | 31 | 0.86 | 5.4 | 1 | 102 | 2.3 | 99 | 2 | 470 | 126 | concentration at 1 h [28]: 284 µM; concentration at 1 h [29]: 207 µM; concentration at 2 h [30]: 126 µM; Activity (Mus musculus [31]): Toxic; IC50 [32]: 1600 nM
